In ChEMBL document CHEMBL1129681, “Synthesis, absolute configuration, and biological profile of the enantiomers of trans-[2-(2,6-dimethoxyphenoxy)ethyl] [(3-p-tolyl-2,3-dihydro-1,4-benzodioxin-2-yl)methyl]amine (mephendioxan), a potent competitive alpha 1A-adrenoreceptor antagonist” (J Med Chem, 1996):

Assays:
[1] = target: T1, Alpha-1A adrenergic receptor (Rattus norvegicus, UniProt P43140); assay: Binding affinity towards Alpha-1A adrenergic receptor in rat hippocampus (+ 10 uM) […] membrane using [3H]prazosin as radioligand; type: tissue-based
T1 sequence (P43140 whole entry): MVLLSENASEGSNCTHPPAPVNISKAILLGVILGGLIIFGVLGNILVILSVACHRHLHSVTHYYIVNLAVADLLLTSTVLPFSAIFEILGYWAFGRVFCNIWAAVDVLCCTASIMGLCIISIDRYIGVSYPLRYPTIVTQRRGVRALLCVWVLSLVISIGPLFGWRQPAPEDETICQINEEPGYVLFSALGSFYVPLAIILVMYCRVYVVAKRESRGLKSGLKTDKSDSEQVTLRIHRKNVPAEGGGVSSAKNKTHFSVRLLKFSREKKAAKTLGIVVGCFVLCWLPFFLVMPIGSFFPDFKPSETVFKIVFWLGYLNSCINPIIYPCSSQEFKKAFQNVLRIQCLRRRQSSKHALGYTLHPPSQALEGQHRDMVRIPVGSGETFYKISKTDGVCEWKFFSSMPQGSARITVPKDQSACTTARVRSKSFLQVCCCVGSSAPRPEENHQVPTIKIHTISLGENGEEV
Summary of the method: (§1)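 Native α1A site from rat hippocampus membranes pretreated with CEC, labelled with [3H]prazosin in competition binding. Mean ± SE of at least three separate experiments, each run in triplicate.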

[2] = target: T2, Adrenergic receptor alpha-2 (Rattus norvegicus) (UniProt P22086+P19328+P22909); conditions: Vas deferens
D(2) dopamine receptor [3] = target: T3, D(2) dopamine receptor (Rattus norvegicus, UniProt P61169); assay: In vitro inhibitory activity against [3H]spiperone binding to Dopamine receptor D2
T3 sequence (P61169 whole entry): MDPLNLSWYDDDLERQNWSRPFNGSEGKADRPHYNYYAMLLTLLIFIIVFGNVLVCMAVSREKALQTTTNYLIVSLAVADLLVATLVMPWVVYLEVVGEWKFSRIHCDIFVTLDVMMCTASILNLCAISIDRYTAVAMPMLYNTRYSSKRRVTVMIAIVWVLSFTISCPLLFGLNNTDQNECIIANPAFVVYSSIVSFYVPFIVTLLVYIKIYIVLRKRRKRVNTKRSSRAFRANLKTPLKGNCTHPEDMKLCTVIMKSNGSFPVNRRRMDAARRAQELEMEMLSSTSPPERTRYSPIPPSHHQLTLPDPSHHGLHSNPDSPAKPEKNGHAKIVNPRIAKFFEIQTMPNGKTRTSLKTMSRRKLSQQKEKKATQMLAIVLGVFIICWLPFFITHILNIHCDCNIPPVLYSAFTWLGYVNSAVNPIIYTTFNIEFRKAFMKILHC

[4] = target: T4, Adrenergic receptor alpha-1 (Rattus norvegicus, UniProt P15823+P23944+P43140); assay: Binding affinity towards Alpha-1 adrenergic receptor in rat cerebral cortex using [3H]prazosin as radioligand; type: tissue-based
T4 sequence (P15823 whole entry): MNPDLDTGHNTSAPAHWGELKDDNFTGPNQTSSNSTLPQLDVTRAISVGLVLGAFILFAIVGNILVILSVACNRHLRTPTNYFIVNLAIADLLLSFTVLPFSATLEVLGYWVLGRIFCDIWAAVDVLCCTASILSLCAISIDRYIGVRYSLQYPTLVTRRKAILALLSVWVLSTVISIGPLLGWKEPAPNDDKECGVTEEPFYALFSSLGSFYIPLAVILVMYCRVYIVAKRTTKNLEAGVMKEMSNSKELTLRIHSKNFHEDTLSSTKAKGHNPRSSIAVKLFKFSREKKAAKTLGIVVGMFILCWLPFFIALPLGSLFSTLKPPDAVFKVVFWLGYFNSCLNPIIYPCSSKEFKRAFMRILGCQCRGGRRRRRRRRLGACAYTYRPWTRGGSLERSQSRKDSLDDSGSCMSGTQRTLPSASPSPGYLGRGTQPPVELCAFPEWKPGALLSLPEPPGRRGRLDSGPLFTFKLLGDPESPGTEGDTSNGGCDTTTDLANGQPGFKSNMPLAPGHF
T4 sequence (P23944 whole entry): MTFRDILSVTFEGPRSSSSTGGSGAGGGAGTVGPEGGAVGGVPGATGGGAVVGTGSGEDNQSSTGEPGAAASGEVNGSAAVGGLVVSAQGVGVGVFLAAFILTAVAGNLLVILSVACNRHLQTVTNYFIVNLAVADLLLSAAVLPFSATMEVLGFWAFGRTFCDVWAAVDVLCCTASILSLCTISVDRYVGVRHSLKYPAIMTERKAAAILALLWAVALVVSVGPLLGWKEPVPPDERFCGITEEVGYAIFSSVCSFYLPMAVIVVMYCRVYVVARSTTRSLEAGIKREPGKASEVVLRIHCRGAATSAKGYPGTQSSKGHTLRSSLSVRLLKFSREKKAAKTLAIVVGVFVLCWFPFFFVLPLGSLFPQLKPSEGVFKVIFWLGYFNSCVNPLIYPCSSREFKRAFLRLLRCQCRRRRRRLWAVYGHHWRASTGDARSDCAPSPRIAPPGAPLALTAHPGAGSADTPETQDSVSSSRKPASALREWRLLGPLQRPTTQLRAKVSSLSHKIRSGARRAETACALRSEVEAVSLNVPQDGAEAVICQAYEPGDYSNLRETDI
T4 sequence (P43140 whole entry): T1 sequence (P43140 whole entry)
Summary of the method: (§2)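 Rat brain membranes (native receptors): cerebral cortex for α1 with [3H]prazosin (79.2 Ci/mmol) and α2 with [3H]rauwolscine (80.5 Ci/mmol); hippocampus for 5-HT1A with [3H]8-OH-DPAT (162.9 Ci/mmol); striatum for D2 with [3H]spiperone (17.7 Ci/mmol). Radioligand competition by test drug; mean ± SE of at least three separate experiments in triplicate.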

[5] = target: T5, Alpha-1D adrenergic receptor (Rattus norvegicus, UniProt P23944); assay: Binding affinity towards Alpha-1D adrenergic receptor in rat brain using [3H]prazosin as radioligand; type: tissue-based
T5 sequence (P23944 whole entry): T4 sequence (P23944 whole entry)

[6] = target: T2, Adrenergic receptor alpha-2 (Rattus norvegicus); assay: (§3) Binding affinity towards Alpha-2 adrenergic receptor in rat cerebral cortex using [3H]rauwolscine as radioligand; type: tissue-based; summary of the method: as §2
[7] = target: T6, 5-hydroxytryptamine receptor 1A (Rattus norvegicus, UniProt P19327); assay: Binding affinity towards 5-hydroxytryptamine 1A receptor in rat hypocampus membrane using [3H]8-OH-DPAT as radioligand; type: cell membranes; summary of the method: as §2
T6 sequence (P19327 whole entry): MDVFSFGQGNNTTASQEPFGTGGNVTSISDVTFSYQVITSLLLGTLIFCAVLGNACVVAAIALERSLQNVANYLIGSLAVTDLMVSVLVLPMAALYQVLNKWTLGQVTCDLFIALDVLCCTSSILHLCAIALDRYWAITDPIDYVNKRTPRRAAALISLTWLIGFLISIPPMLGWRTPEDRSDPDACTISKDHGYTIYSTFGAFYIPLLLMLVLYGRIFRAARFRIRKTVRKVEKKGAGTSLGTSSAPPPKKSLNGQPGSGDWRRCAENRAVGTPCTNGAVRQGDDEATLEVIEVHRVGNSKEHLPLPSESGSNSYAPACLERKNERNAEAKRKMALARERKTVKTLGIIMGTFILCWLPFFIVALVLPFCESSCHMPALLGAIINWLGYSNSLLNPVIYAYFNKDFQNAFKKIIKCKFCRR

[8] = target: T7, Alpha-1B adrenergic receptor (Rattus norvegicus, UniProt P15823); assay: Binding affinity towards Alpha-1B adrenergic receptor in rat liver using [3H]prazosin as radioligand
T7 sequence (P15823 whole entry): T4 sequence (P15823 whole entry)

[9] = target: T4, Adrenergic receptor alpha-1; assay: pA2 values was evaluated against Alpha-1 adrenergic receptor in the isolated Rat Vas Deferens; type: functional, tissue-based
Summary of the method: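 Functional antagonism was measured in isolated tissue. Dose ratios were taken at agonist EC50 values at three antagonist concentrations, each concentration tested five times. pA2 was derived from Schild plots constrained to slope -1 and is reported as mean ± SE of n experiments.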

[10] = target: T8, Alpha-1A adrenergic receptor (Bos taurus, UniProt P18130); assay: Binding affinity towards Alpha-1A adrenergic receptor in bovine brain using [3H]-prazosin as radioligand
T8 sequence (P18130 whole entry): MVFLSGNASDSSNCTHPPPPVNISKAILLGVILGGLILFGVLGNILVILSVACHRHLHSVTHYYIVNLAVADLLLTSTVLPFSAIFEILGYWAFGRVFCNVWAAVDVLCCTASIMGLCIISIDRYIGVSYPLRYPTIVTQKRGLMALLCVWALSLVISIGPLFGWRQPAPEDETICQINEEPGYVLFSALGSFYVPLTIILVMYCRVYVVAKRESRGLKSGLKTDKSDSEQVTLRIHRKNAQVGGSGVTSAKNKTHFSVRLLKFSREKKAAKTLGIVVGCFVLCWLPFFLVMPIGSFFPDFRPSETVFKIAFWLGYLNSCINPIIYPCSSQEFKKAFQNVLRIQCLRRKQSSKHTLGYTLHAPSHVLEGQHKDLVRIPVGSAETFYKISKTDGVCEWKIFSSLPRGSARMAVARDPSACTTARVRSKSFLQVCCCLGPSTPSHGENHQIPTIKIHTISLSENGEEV
Summary of the method: (§4)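 Membranes (35-70 µg protein) from COS-7 cells transiently expressing bovine α1a, hamster α1b or rat α1d adrenoceptor. Incubated with 0.3-0.6 nM [3H]prazosin ± displacer in 50 mM Tris-HCl pH 7.4, 10 µM pargyline, 0.1% ascorbic acid, 30 min at 25 °C. Stopped with ice-cold buffer, then rapid filtration. Mean ± SE of ≥3 experiments in triplicate.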

[11] = target: T9, Adrenergic receptor alpha-2 (Rattus norvegicus, UniProt P22086+P19328+P22909); assay: as §3; type: tissue-based; summary of the method: as §2
T9 sequence (P22086 whole entry): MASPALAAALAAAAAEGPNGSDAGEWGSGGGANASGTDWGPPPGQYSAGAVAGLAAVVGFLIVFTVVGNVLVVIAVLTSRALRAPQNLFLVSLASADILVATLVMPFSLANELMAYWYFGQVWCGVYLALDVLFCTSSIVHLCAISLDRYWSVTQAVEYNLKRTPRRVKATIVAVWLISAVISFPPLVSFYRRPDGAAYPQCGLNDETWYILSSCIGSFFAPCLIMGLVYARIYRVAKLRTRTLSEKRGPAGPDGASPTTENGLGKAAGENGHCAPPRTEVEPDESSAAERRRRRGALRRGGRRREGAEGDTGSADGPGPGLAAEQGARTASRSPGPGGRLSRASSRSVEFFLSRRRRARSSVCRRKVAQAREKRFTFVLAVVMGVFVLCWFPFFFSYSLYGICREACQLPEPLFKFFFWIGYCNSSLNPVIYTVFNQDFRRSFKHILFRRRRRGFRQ
T9 sequence (P19328 whole entry): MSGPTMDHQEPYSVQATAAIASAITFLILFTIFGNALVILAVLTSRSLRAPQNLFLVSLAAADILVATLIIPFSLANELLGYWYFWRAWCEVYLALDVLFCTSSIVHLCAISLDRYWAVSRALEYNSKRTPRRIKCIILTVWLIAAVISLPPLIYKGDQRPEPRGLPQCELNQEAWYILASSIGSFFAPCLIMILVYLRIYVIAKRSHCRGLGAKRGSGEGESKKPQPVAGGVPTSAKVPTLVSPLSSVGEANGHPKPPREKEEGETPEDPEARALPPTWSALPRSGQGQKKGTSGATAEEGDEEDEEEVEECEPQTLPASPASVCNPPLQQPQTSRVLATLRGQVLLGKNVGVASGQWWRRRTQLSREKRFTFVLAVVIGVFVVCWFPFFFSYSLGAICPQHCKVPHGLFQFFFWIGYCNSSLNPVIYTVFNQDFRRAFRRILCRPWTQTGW
T9 sequence (P22909 whole entry): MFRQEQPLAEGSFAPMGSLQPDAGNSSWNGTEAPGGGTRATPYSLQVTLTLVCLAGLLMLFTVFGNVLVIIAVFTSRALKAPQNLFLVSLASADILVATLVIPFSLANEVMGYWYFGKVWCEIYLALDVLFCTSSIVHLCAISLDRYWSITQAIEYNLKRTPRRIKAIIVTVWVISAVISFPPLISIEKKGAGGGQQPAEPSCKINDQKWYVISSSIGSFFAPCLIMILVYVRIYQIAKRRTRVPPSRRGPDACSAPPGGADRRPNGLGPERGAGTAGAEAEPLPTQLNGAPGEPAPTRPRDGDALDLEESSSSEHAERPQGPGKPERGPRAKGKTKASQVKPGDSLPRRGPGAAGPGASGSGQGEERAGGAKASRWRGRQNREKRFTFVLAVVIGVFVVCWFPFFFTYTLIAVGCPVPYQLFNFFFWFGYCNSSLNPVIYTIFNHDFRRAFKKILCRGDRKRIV

[12] = target: T1, Alpha-1A adrenergic receptor; assay: Binding affinity towards Alpha-1A adrenergic receptor in rat hippocampal membranes using [3H]prazosin as radioligand; type: cell membranes, Hippocampus; summary of the method: as §1
D(2) dopamine receptor [13] = target: T3, D(2) dopamine receptor; assay: Binding affinity towards Dopamine receptor D2 in rat striatum using [3H]spiperone as radioligand; type: tissue-based; summary of the method: as §2
[14] = target: T8, Alpha-1A adrenergic receptor; assay: Binding affinity towards Alpha-1A adrenergic receptor in bovine brain using [3H]prazosin as radioligand; summary of the method: as §4
[15] = target: T2, Adrenergic receptor alpha-2 (Rattus norvegicus); conditions: Vas deferens; remark: listed apart in the source

Compound	Ki [1]	-Log KB [2]	Ki (D(2) dopamine receptor [3])	Ki [4]	Ki [5]	Affinity [6]	Ki [7]	Ki [8]	pA2 [9]	Ki [10]	Ki [11]	Ki [12]	Ki (D(2) dopamine receptor [13])	Ki [14]	-Log KB [15]
COc1cccc(OC)c1OCCNCC1Oc2ccccc2OC1c1ccc(C)cc1 (racemic)	5.32 nM	< 5	82.3 nM	17.03 nM	11.8 nM	3.5 µM	606 nM	103 nM	8.67	0.91 nM					
COC(=O)C1=C(C)NC(C)=C(C(=O)OCCCN2CCC(c3ccccc3)(c3ccccc3)CC2)[C@H]1c1cccc([N+](=O)[O-])c1 [NIGULDIPINE]											1611 nM				
COc1cccc(OC)c1OCCNC[C@@H]1Oc2ccccc2O[C@H]1c1ccc(C)cc1		< 5		9.97 nM	6.57 nM		889 nM	62.6 nM	8.92		4293 nM	1.76 nM	86.5 nM	0.35 nM	
COc1cccc(OC)c1OCCNCC1COc2ccccc2O1 (stereo not given)				8.72 nM	6.26 nM		7.26 nM		9.13		14.72 nM	1.29 nM	123 nM	0.62 nM	6.29
COc1cccc(OC)c1OCCNC[C@H]1Oc2ccccc2O[C@@H]1c1ccc(C)cc1		< 5		121.2 nM	191 nM		1260 nM	774 nM	7.59		2142 nM	40.3 nM	827 nM	8.34 nM	
